Calls of active or inactive are those of the source. The calls are words filed in the database; no cut-off is given here.
Tests used:
Canis lupus familiaris [1] = organism: Canis lupus familiaris; assay: (§1) Inhibition of cAMP PDE in canine cardiac tissue; conditions: concentration not given here
Outline: (§2)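 The enzyme was partially purified cAMP phosphodiesterase from canine brain or cardiac tissue. IC50 is the concentration giving 50% inhibition, taken from the mean of three separate dose-response determinations. Near the IC50, inhibition at the test doses ranged by less than ±8%.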

Mustela putorius furo [2] = organism: Mustela putorius furo; assay: In vitro inotropic effect, 20% increase in the force of contraction of isolated ferret papillary muscle strips (Not reached at 100 uM); assay type: functional; conditions: Muscle tissue
Outline: (§3)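 Isolated ferret papillary muscle in vitro. The read-out is the dose that gives a 20% rise in contractile force over control (EC20). "NR" means this rise was not reached at 100 μM.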

Canis lupus familiaris [3] = organism: Canis lupus familiaris; assay: Inhibition of cAMP PDE in canine brain; conditions: concentration not given here; outline: as §2
Canis familiaris [4] = assay: Mean percentage change in the left ventricular contractility (dP/dt) in pentobarbital anesthetized dogs at 3 mg/kg; assay type: functional, Canis lupus familiaris, Heart left ventricle
Outline: (§4)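 Pentobarbital-anesthetized dogs were given the agent intravenously at 1 and 3 mg/kg. Left ventricular dP/dt, heart rate and mean arterial pressure were monitored. Values are mean percent change from control ± SEM, n = 4.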

Canis familiaris [5] = assay: Percentage decrease in Mean arterial pressure in pentobarbital anesthetized dogs at 1 mg/kg; assay type: functional, Canis lupus familiaris, Artery; outline: as §4
Canis familiaris [6] = assay: Percentage decrease in Mean arterial pressure in pentobarbital anesthetized dogs at 3 mg/kg; assay type: functional, Canis lupus familiaris, Artery; outline: as §4
Canis familiaris [7] = assay: Mean percentage change in heart rate of pentobarbital anesthetized dogs at 3 mg/kg; assay type: functional, Canis lupus familiaris; outline: as §4
Canis lupus familiaris [8] = organism: Canis lupus familiaris; assay: Percentage inhibition of cAMP PDE in canine brain tissue; assay type: tissue-based; conditions: dose or concentration not given here
[9] = as §1; parameters: species or system Canis lupus familiaris; outline: as §2
Canis familiaris [10] = assay: Mean percentage change in heart rate of pentobarbital anesthetized dogs at 1 mg/kg; assay type: functional, Canis lupus familiaris; outline: as §4
Mustela putorius furo [11] = organism: Mustela putorius furo; assay: In vitro inotropic effect, 20% increase in the force of contraction of isolated ferret papillary muscle strips; assay type: functional; conditions: Muscle tissue; outline: as §3
Canis familiaris [12] = assay: Mean percentage change in the left ventricular contractility (dP/dt) in pentobarbital anesthetized dogs at 1 mg/kg; assay type: functional, Canis lupus familiaris, Heart left ventricle; outline: as §4
[13] = Inhibition of cAMP PDE from canine brain; parameters: species or system Canis lupus familiaris; outline: as §2
Mustela putorius furo [14] = organism: Mustela putorius furo; assay: In vitro inotropic effect, 20% increase in the force of contraction of isolated ferret papillary muscle strips (two EC20 determinations); assay type: functional; conditions: Muscle tissue
Outline: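 Contractile force was measured in isolated ferret papillary muscle in vitro. EC20 is the dose that gives a 20% increase in force. Two separate EC20 determinations were made.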

Canis familiaris [15] = assay: Percentage decrease in Mean arterial pressure in pentobarbital anesthetized dogs at 0.1 mg/kg; assay type: functional, Canis lupus familiaris, Artery
Outline: (§5)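 Pentobarbital-anesthetized dogs received doses of 0.1 and 0.3 mg/kg. Left ventricular dP/dt, heart rate and mean arterial pressure were monitored. Values are mean percent change from control ± SEM, n = 6.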

Canis familiaris [16] = assay: Percentage decrease in Mean arterial pressure in pentobarbital anesthetized dogs at 0.3 mg/kg; assay type: functional, Canis lupus familiaris, Artery; outline: as §5
Canis familiaris [17] = assay: Mean percentage change in the left ventricular contractility (dP/dt) in pentobarbital anesthetized dogs at 0.3 mg/kg; assay type: functional, Canis lupus familiaris, Heart left ventricle; outline: as §5
Canis familiaris [18] = assay: Mean percentage change in heart rate of pentobarbital anesthetized dogs at 0.3 mg/kg; assay type: functional, Canis lupus familiaris; outline: as §5
Canis familiaris [19] = assay: Mean percentage change in the left ventricular contractility (dP/dt) in pentobarbital anesthetized dogs at 0.1 mg/kg; assay type: functional, Canis lupus familiaris, Heart left ventricle; outline: as §5
Canis familiaris [20] = assay: Mean percentage change in heart rate of pentobarbital anesthetized dogs at 0.1 mg/kg; assay type: functional, Canis lupus familiaris; outline: as §5

inhibition (Canis lupus familiaris [1]) [%]	IC50 [9] [µM]	IC50 [13] [µM]	SMILES	Increase (Canis familiaris [4]) [%]	Decrease (Canis familiaris [5]) [%]	Decrease (Canis familiaris [6]) [%]	Increase (Canis familiaris [7]) [%]	inhibition (Canis lupus familiaris [8]) [%]	Increase (Canis familiaris [10]) [%]	EC20 (Mustela putorius furo [11]) [µM]	Increase (Canis familiaris [12]) [%]	further results
3			COc1ccc(C2CNC(=O)C2)cc1OC (configuration not stated)									EC20 (Mustela putorius furo [2]): Not reached; inhibition (Canis lupus familiaris [3]): 36%
	25		CC1=C(c2ccc(-n3ccnc3)cc2)CNC1=O	75	3	14	19	16	7	2.3	40	
46		40	COc1ccc(C2=CC(=O)NC2)cc1OC									EC20 (Mustela putorius furo [14]): 6.5 µM
28		0.8	COc1ccc(C2CNC(=O)C2)cc1OC1CCCC1 (configuration not stated) [ROLIPRAM]									EC20 (Mustela putorius furo [2]): inactive
	48		CCC1=C(c2ccc(-n3ccnc3)cc2)CNC1=O	44	13	22	21	10	9	10.7	21	
	5.5		Cc1[nH]c(=O)c(C#N)cc1-c1ccncc1 [MILRINONE]					34		0.5		Decrease (Canis familiaris [15]): 13%; Decrease (Canis familiaris [16]): 30%; Increase (Canis familiaris [17]): 81%; Increase (Canis familiaris [18]): 32%; Increase (Canis familiaris [19]): 57%; Increase (Canis familiaris [20]): 19%
	26	100	COc1ccc(C2=C(C)C(=O)NC2)cc1OC							3.8		
	30		CC1=C(c2ccc(-n3ccnc3C)cc2)CNC1=O	33	6	10	14	10	7	10.2	14	
	39		CCC1=C(c2ccc(-n3ccnc3C)cc2)CNC1=O	80	18	30	22	< 5	8	4.8	52	

Source: ChEMBL document CHEMBL1127041, “(Imidazolylphenyl)pyrrol-2-one inhibitors of cardiac cAMP phosphodiesterase” (J Med Chem, 1993)
